Data reported in PubChem BioAssay AID624466 (The Scripps Research Institute Molecular Screening Center, 2012).
Out of some 360,000 compounds screened, about 5,400 (1.5%) were called active.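 The calls were made as follows: active = inhibition above a per-plate cutoff, the mean inhibition of test compounds on that plate plus 3 SD (cut at about 49% in these data); inactive = the rest.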 The list comes from a sample in which actives are over-represented; it also holds similar structures and randomly drawn compounds.

Target: Trace amine-associated receptor 1 (Homo sapiens) (UniProt Q96RJ0)
Assay: human TAAR1 antagonists, primary screen, Fluo-8 calcium fluorescence, CHO RD-HGA16 cells (AID 624466);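 also: 0% = DMSO plus EC80 beta-PEA response and 100% = DMSO alone without agonist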
Conditions: CHO RD-HGA16 TAAR1, Fluo-8 calcium fluorescence, antagonist; at 3 µM; active compounds read high
Procedure, shortened: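 Assay system: RD-HGA16 CHO cells with stable hTAAR1 and Gα16 / Reagent: EC80 β-phenethylamine stimulus / Doses: 3 µM, single point / Timing: dye loading 75 min at 37 °C, then 30 min room temperature / Measured by: Fluo-8 intracellular calcium dye fluorescence, real-time kinetic reads / Controls: vehicle wells and EC80 agonist wells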

Chain of Trace amine-associated receptor 1 (Homo sapiens) (Q96RJ0 whole entry, looked up): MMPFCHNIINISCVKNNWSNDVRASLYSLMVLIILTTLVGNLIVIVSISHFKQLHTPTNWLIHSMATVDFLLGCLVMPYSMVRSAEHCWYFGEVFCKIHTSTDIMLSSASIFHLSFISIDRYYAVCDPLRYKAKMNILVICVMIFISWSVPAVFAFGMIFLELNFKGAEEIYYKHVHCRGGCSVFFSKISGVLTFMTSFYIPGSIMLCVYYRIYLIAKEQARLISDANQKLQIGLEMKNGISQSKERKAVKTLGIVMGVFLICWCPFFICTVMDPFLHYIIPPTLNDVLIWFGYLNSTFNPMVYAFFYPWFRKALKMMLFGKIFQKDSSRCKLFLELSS

inhibition, active:
Nc1c(C(=O)c2cccs2)sc2nsc(SCCN3CCCCC3)c12 61.2%
COc1ccc2[nH]c(=O)c(CN(Cc3cccnc3)S(=O)(=O)c3ccccc3F)cc2c1 69.4%
CC(=O)N1CCN(C(=O)c2cc(-c3ccc(Cl)s3)nc3ccccc23)CC1 52%
COc1ccc(C(=O)Nc2cccc(NC(=O)c3ccc(OC)cc3OC)n2)c(OC)c1 64.8%
Cc1cc(OCc2ccc(C(=O)Nc3ccc(C(=O)O)cc3)o2)ccc1Cl 50.2%
CCOc1ccc(N2CC(C(=O)N/N=C/c3sccc3C)CC2=O)cc1 (stereo not given) 105%
Cc1ccc(C)c(N2CCN(C(=O)CCCCCn3c(=S)[nH]c4ccc(N5CCOCC5)cc4c3=O)CC2)c1 75%
O=C1c2ccccc2C(=O)N1CCC#Cc1ccc2cc(C3(O)CCCCC3)oc(=O)c2c1 75.1%
Cc1ccc(SCc2c(C(=O)N/N=C/c3cccnc3)nnn2-c2nonc2N)cc1 63.7%
Nc1nonc1-n1nnc(C(=O)N/N=C/c2c[nH]c3ccccc23)c1-c1ccccc1 59%
COc1ccc(CCNC(=O)c2ccc(CS(=O)(=O)c3ccc(Br)cc3)o2)cc1OC 77.3%
COc1ccc(NC(=O)CN(C)C(=O)c2cc(-c3ccc(C)o3)nc3ccccc23)cc1 54.9%
O=C(Nc1ccc(-c2nnc(-c3ccccc3)o2)cc1)c1ccc(Br)o1 71%
Cc1ccc(C)c(S(=O)(=O)N2CCN(c3ncnc4sccc34)CC2)c1 65.3%
CC(=O)c1c(C)[nH]c(C(=O)COC(=O)c2cccc(S(=O)(=O)N(C)c3ccccc3)c2)c1C 81.8%
COc1ccc(NC(=O)c2cc(-c3ccc(C)o3)nc3ccccc23)cc1 57.4%
Cn1c2ccccc2c(=O)c2c(=O)n(Cc3ccco3)c(COc3ccccc3)nc21 62.5%

inhibition, inactive:
COc1ccc(CCNc2ncnc3nc[nH]c23)cc1OC 42.1%
CN1C(=O)C2CC(O)C(SC3CC4C(=O)N(C)C(=O)C4CC3O)CC2C1=O (stereo not given) 2.98%
COC(=O)c1cc(NC(=O)c2cccnc2)ccc1N1CCOCC1 -22%
COC(=O)[C@]12CCCCC=C1N(Cc1cccc3ccccc13)C(=O)[C@H](CC(=O)N1CCOCC1)C2 34.8%
COc1ccc(-c2ccccc2C2Cc3nnccc3CN2C(=O)Nc2ccccc2)cc1 (stereo not given) -11.4%
CN(Cc1ccccc1)C(=O)COC(=O)c1ccccc1Nc1ccccc1 22.9%
O=C(Nc1ccccc1)N1CCN(C2c3ccccc3-c3ccccc32)CC1 3.75%
COc1ccc(C(=O)C(C)OC(=O)c2cccc(S(=O)(=O)Nc3c(C)n(C)n(-c4ccccc4)c3=O)c2)cc1 (stereo not given) -15.1%
COc1ccccc1N1CCN(C(=O)c2cn(-c3ccccc3)nc2-c2cccnc2)CC1 22.2%
COc1ccc(CNS(=O)(=O)c2cc(Br)ccc2Br)cc1 -2.96%
Cc1cc(OCC(=O)NC2CCN(C)CC2)ccc1[N+](=O)[O-] -21.6%
COc1ccc(Br)cc1S(=O)(=O)N1CCN=C1C -4.85%
COCCCn1cc(CN2CC(N(C)C)CS2(=O)=O)nn1 (stereo not given) -29.3%
CC(C)CC1C(=O)N(Cc2cn(CC3CCCCC3)nn2)CCS(=O)(=O)N1Cc1ccc(-c2ccc(Cl)cc2)cc1 (stereo not given) -15.1%
CC[C@H](NC(=O)[C@H](Cc1ccccc1)NC(=O)[C@H]1O[C@@H](n2cnc3c(=O)[nH]c(N)nc32)[C@H](O)[C@@H]1O)c1ccccc1 -41.7%
O=C(NCc1ccc(F)cc1F)[C@@H]1CCCN1C(=O)[C@@H]1CCCN1C(=O)c1cccc(Cl)c1 -26.2%
CCCN1C(=O)c2[nH]nc(-c3ccccc3)c2C1c1ccccc1 (stereo not given) -18.5%
Cc1ccc2nc(SCC(=O)Nc3cccc4ccccc34)nc(=O)n2c1 -20.9%
O=C(NCc1ccc2c(c1)OCO2)c1sccc1Br -7.07%
COc1ccc(-c2ccc(CN3C(CC(C)C)C(=O)N(Cc4cn(CC5CCCCC5)nn4)CCS3(=O)=O)cc2)cc1 (stereo not given) -8.03%
CCN(CC(=O)NC1CCS(=O)(=O)C1)S(=O)(=O)c1ccccc1 (stereo not given) -18%
COc1ccccc1C(=O)N1O[C@]23C=C[C@]14C[C@@H](O)CC[C@]4(C)C2CC[C@]1(C)[C@@H]([C@H](C)/C=C/[C@H](C)C(C)C)CC[C@H]13 (stereo not given in full) 2.31%
Cc1cc(C)c(S(=O)(=O)NN=C2c3ccccc3[C@H]3Cc4csc[n+]4[C@@H]23)c(C)c1 6.84%
O=C(C[C@H]1CC[C@H]2[C@@H](COC[C@H](O)CN2C(=O)c2ccccn2)O1)N1CCN(c2ccccc2)CC1 -9.63%
COc1ccc(SSc2ccc(OC)cc2C(=O)O)c(C(=O)O)c1 -9.02%
Cc1ccc(C)c(-n2nnnc2SCC(=O)c2c(N)n(C)c(=O)n(C)c2=O)c1 -13.3%
O=C(NCc1ccccc1)[C@H]1CCCN1C(=O)[C@H]1CCCN1C(=O)c1cc(F)cc(F)c1 -9.09%
O=C(O)CSCc1ccc(C(=O)O)o1 8.93%
O=C(O)c1ccc(NC(=O)c2ccc(COc3ccc(Cl)cc3)o2)cc1 34.7%
CCC(C(=O)Nc1c(C)cccc1C)n1c(-c2cc(C)cs2)nc2ccccc21 (stereo not given) -17.6%
CC(C)(C)c1ccc(S(=O)(=O)NCC2CCN(C(=O)C(=O)c3cc4ccccc4o3)CC2)cc1 3.67%
CC(C)(C)OC(=O)N1CCC(NC(=O)c2[nH]cnc2C(=O)N[C@@H](Cc2ccccc2)C(=O)OCc2ccccc2)CC1 35.6%
CN1C(=O)CN2CCc3ccccc3C2c2cc(Cl)ccc21 (stereo not given) -4.12%
CC(NCC(=O)Nc1cc(Cl)cc(Cl)c1)c1ccccc1 (stereo not given) 3.33%
C=CCn1c(SCc2c(C(=O)OC)sc(N)c2C(=O)OC)nnc1-c1ccc(Cl)cc1 34.7%
Cc1cc2c(nc1C)CCCN2C 0.43%
COC(=O)[C@]12CCCCC=C1N(Cc1ccco1)C(=O)[C@H](CC(=O)NCCCCc1ccccc1)C2 12.7%
Cc1cccc2[nH]c(CN(C)C(=O)C3CCC(=O)N(CCc4ccccc4)C3)nc12 (stereo not given) -20.8%
CC(C)(C)NC(=O)CN(C(=O)c1csnn1)c1ccccc1-c1ccccc1 5.99%
CC1=NNC(=O)C1CCC(=O)N/N=C\c1ccc(Cl)c(Cl)c1 (stereo not given) -10.3%
CCC(C(=O)NCc1ccccc1)n1c(Cc2cc(F)cc(F)c2)nc2ccccc21 (stereo not given) -4.56%
CN1CCN(CCC(=O)N/N=C/C=C2\N(C)c3ccccc3C2(C)C)CC1 28.4%
CCC(=O)c1ccc(OCC(O)CN2CCN(c3cccc(C(F)(F)F)c3)CC2)cc1 (stereo not given) 19.9%
c1ccc2c(c1)CCc1snnc1-2 -2.49%
CC(=O)C1=C(C)N(Cc2ccccc2)C(=S)NC1c1cccc(Br)c1 (stereo not given) 25.4%
COc1ccc(C(=O)NC(C)CCc2ccccc2)c(OC)c1 (stereo not given) -22.5%
CN[C@H]1C[C@H]2c3cc(Oc4ccccc4C)ccc3CCN2C(=O)[C@H]1[C@H](C)O 0.22%
CC1(C)OC(=O)C2=C(C[C@@H](C3CCCCC3)O[C@@H]2c2ccc(Cl)cc2)O1 -31%
CCOc1ccc(-c2cc(C(=O)N/N=C/c3ccc(O)cc3)c3ccccc3n2)cc1 0.39%
CCCCNC(=O)C[C@@H]1C[C@@]2(C(=O)OCC)CCC=C2N(Cc2cccc3ccccc23)C1=O -3.28%
COc1ccc(C(=O)C(OP(=O)(OC)OC)c2ccccc2OC)cc1 (stereo not given) -8.05%
Cn1nccc1C(=O)NC1CCCc2c1cnn2-c1ccc(F)cc1F (stereo not given) 4.98%
C=CC[C@@H](CC(=O)N[C@H](CO)Cc1ccccc1)C(=O)N[C@H](C)COC(=O)[C@@H](CC=C)Cc1ccc(F)cc1 38%
COC(=O)C1=C(C)N(Cc2cccc(C(F)(F)F)c2)C(=NCc2ccccc2)NC1c1ccccc1C(F)(F)F (stereo not given) -4.18%
COc1ccc(-c2ccc(CCC(=O)O)n2-c2ccc(O)cc2)cc1 -5.35%
COc1ccccc1Cc1c(-c2ccc(F)cc2)nc2ccc(C)cn12 -18.1%
CCOC(=O)c1cc2c(ccn2C)n1CC(=O)N1CCC(C)CC1 -7.37%
Cc1nn(-c2ccccc2)c(C)c1NC(=O)CCl -8.39%
COc1ccc2[nH]c(C(=O)Nc3ccccc3Cl)cc2c1 -23.7%
Cc1ccccc1S(=O)(=O)N1[C@@H](c2cccc(Cl)c2)C(C(=O)OC(C)(C)C)=CC[C@H]1c1ccc(Cl)cc1 -16.6%
CCOc1cc(NC(=S)NCc2ccco2)c(OCC)cc1NC(=O)c1ccco1 9.19%
CC(C)c1cccc(-c2csc(C(O)c3ccccc3)n2)c1 (stereo not given) 17.5%
CSc1ccccc1C(=O)NCc1ccccc1 3.42%
